Here are results for seven compounds from ChEMBL document CHEMBL1126625, “7-Azetidinylquinolones as antibacterial agents. Synthesis and structure-activity relationships” (J Med Chem, 1993).

The test system of data set [1] is Proteus vulgaris. Kind of data set: Minimum inhibitory concentration (MIC) preventing growth of Proteus vulgaris. Type of data set: functional.
Data set [2] relates to Bacillus subtilis. Kind of data set: Minimum inhibitory concentration (MIC) preventing growth of Bacillus subtilis. Type of data set: functional.
Data set [3] relates to Staphylococcus aureus. Put plainly: Minimum inhibitory concentration (MIC) preventing growth of […]. Type of data set: functional.
Data set [4] deals with Enterobacter cloacae. Put plainly: Minimum inhibitory concentration (MIC)preventing growth of Enterobacter cloacae. Type of data set: functional.
The test system of data set [5] is Enterococcus faecalis. Kind of data set: Minimum inhibitory concentration (MIC) preventing growth of Streptococcus faecalis ATCC 10541. Format: functional.
For data set [6], the system named is Klebsiella pneumoniae. Kind of data set: Minimum inhibitory concentration (MIC)preventing growth of Klebsiella pneumoniae. Format: functional.
Data set [7] relates to Morganella morganii. Kind of data set: Minimum inhibitory concentration (MIC) preventing growth of Morganella morganii. Type of data set: functional.
Data set [8] relates to Staphylococcus epidermidis. Put plainly: Minimum inhibitory concentration (MIC) preventing growth of Staphylococcus epidermidis. Format: functional.
The subject of data set [9] is Mus musculus. Put plainly: Blood level after oral administration in mice (50 mg/kg) was determined by bioassay procedure and represent total activity present in the serum. Format: ADME, organism-based. To be noted: in vivo. The gist of the method: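 Single oral dose of 50 mg/kg to mice. Blood taken from groups of six mice at 0.5, 1, 2 and 4 h after dosing. Serum levels measured by disk agar diffusion bioassay with Bacillus subtilis ATCC 6633 on Seed Agar, plates incubated 18 h at 37 °C, giving total activity in serum. AUC 0-4 h expressed as μg/mL […].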

Data set [10] concerns Pseudomonas aeruginosa. Kind of data set: Minimum inhibitory concentration (MIC)preventing growth of Pseudomonas aeruginosa. Format: functional.
For data set [11], the system named is Bacillus cereus. Put plainly: Minimum inhibitory concentration (MIC) preventing growth of Bacillus cereus. Format: functional.
In data set [12] the test system is Escherichia coli. Kind of data set: Minimum inhibitory concentration (MIC)preventing growth of Escherichia coli. Type of data set: functional.
Data set [13] deals with Staphylococcus aureus. Kind of data set: Efficacy on systemic infections after oral administration in mice was determined against […] HS-93. Type of data set: functional. The gist of the method: (§1)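 Mouse protection test using 4 groups of 10 mice. Mice were infected intraperitoneally with a bacterial suspension slightly above LD100. A single oral dose was given immediately after infection, with four doses, one per group, chosen from in vitro activity. Survival was scored after one week, and ED50 (total mg/kg protecting 50% of mice) was interpolated from group survival rates.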

In data set [14] the test system is Escherichia coli. Kind of data set: Efficacy on systemic infections after oral administration in mice was determined against Escherichia coli HM-42. Format: functional. The gist of the method: as §1
For data set [15], the system named is Pseudomonas aeruginosa. Put plainly: Efficacy on systemic infections after oral administration in mice was determined against Pseudomonas aeruginosa HS-116. Type of data set: functional. An outline of the steps:
as §1

Values after ≈ are worked out from the molar mass of the structure shown.

Take `CC1(N)CN(c2nc3c(cc2F)c(=O)c(C(=O)O)cn3C(C)(C)C)C1`: the MIC in [1] was found to be 0.25 µg/mL (≈ 0.718 µM); in data set [2], 0.015 µg/mL (≈ 0.0431 µM); in data set [3] it was 0.12 µg/mL (≈ 0.344 µM); in data set [4], 0.12 µg/mL (≈ 0.344 µM); in [5], 1 µg/mL (≈ 2.87 µM); in [6] it was 0.015 µg/mL (≈ 0.0431 µM). Further, the MIC is 0.12 µg/mL (≈ 0.344 µM) in data set [7]; 0.12 µg/mL (≈ 0.344 µM) in data set [8]; 2 µg/mL (≈ 5.74 µM) in [10]; 0.12 µg/mL (≈ 0.344 µM) in [11]; 0.06 µg/mL (≈ 0.172 µM) in data set [12]. Further, in [9], the AUC amounted to 11300 ng·h/mL.
Take `CNC1CN(c2c(F)cc3c(=O)c(C(=O)O)cn(-c4ccc(F)cc4F)c3c2Cl)C1`: the MIC was determined as 0.12 µg/mL (≈ 0.274 µM) in data set [1]; 0.015 µg/mL (≈ 0.0343 µM) in [2]; 0.015 µg/mL (≈ 0.0343 µM) in [3]; 0.12 µg/mL (≈ 0.274 µM) in data set [4]; 0.12 µg/mL (≈ 0.274 µM) in data set [5]; 0.12 µg/mL (≈ 0.274 µM) in data set [6]. The MIC worked out at 0.12 µg/mL (≈ 0.274 µM) in [7]; 0.06 µg/mL (≈ 0.137 µM) in [8]; 0.25 µg/mL (≈ 0.571 µM) in [10]; 0.06 µg/mL (≈ 0.137 µM) in data set [11]; 0.015 µg/mL (≈ 0.0343 µM) in [12]. Besides, the ED50 was determined as 1.3 mg/kg in [13], 1.3 mg/kg in data set [14] and 30 mg/kg in data set [15]. This compound came in with an AUC in data set [9] of 15300 ng·h/mL.
For `CC1(N)CN(c2c(F)cc3c(=O)c(C(=O)O)cn(-c4ccc(F)cc4F)c3c2Cl)C1`, the MIC in data set [1] was 0.12 µg/mL (≈ 0.274 µM); in data set [2] it was 0.03 µg/mL (≈ 0.0685 µM); in data set [3] it was 0.06 µg/mL (≈ 0.137 µM); in data set [4], 0.12 µg/mL (≈ 0.274 µM); in data set [5] it was 0.25 µg/mL (≈ 0.571 µM); in data set [6] it was 0.03 µg/mL (≈ 0.0685 µM). Also, the MIC was determined as 0.25 µg/mL (≈ 0.571 µM) in data set [7]; 0.06 µg/mL (≈ 0.137 µM) in data set [8]; 0.5 µg/mL (≈ 1.14 µM) in [10]; 0.06 µg/mL (≈ 0.137 µM) in data set [11]; 0.03 µg/mL (≈ 0.0685 µM) in [12]. For the same compound, the values for the ED50 in data set [13], in [14] and in data set [15] were 1.2 mg/kg, 1.5 mg/kg and 43 mg/kg, respectively. The same compound had an AUC in data set [9] of 23300 ng·h/mL.
As to `NC1CN(c2c(F)cc3c(=O)c(C(=O)O)cn(-c4ccc(F)cc4F)c3c2Cl)C1`, the MIC in data set [1] came to 0.015 µg/mL (≈ 0.0354 µM); in data set [2], 0.015 µg/mL (≈ 0.0354 µM); in data set [3], 0.015 µg/mL (≈ 0.0354 µM); in data set [4], 0.015 µg/mL (≈ 0.0354 µM); in [5], 0.06 µg/mL (≈ 0.142 µM); in data set [6], 0.015 µg/mL (≈ 0.0354 µM). The MIC was 0.015 µg/mL (≈ 0.0354 µM) in data set [7]; 0.015 µg/mL (≈ 0.0354 µM) in data set [8]; 0.12 µg/mL (≈ 0.283 µM) in [10]; 0.015 µg/mL (≈ 0.0354 µM) in data set [11]; 0.015 µg/mL (≈ 0.0354 µM) in data set [12]. The ED50 in data set [13] was found to be 1.7 mg/kg; in data set [14], 2.3 mg/kg; in [15], 55 mg/kg. In [9], the AUC worked out at 13000 ng·h/mL.
`CC1(N)CN(c2cc3c(cc2F)c(=O)c(C(=O)O)cn3C(C)(C)C)C1`: the MIC in data set [1] worked out at 0.25 µg/mL (≈ 0.72 µM); in [2], 0.06 µg/mL (≈ 0.173 µM); in [3] it was 0.25 µg/mL (≈ 0.72 µM); in [4], 0.25 µg/mL (≈ 0.72 µM); in [5] it was 0.5 µg/mL (≈ 1.44 µM); in data set [6], 0.12 µg/mL (≈ 0.345 µM). For the same compound, the MIC in data set [7] was 0.25 µg/mL (≈ 0.72 µM); in data set [8], 0.12 µg/mL (≈ 0.345 µM); in data set [10] it was 2 µg/mL (≈ 5.76 µM); in [11], 0.25 µg/mL (≈ 0.72 µM); in data set [12], 0.12 µg/mL (≈ 0.345 µM). This compound also returned an AUC in [9] of 5400 ng·h/mL.
Take `CNC1(C)CN(c2cc3c(cc2F)c(=O)c(C(=O)O)cn3C(C)(C)C)C1`: the MIC in data set [1] came to 0.5 µg/mL (≈ 1.38 µM); in data set [2] it was 0.06 µg/mL (≈ 0.166 µM); in data set [3], 0.25 µg/mL (≈ 0.692 µM); in [4] it was 0.25 µg/mL (≈ 0.692 µM); in data set [5], 0.5 µg/mL (≈ 1.38 µM); in data set [6], 0.06 µg/mL (≈ 0.166 µM). Besides, the MIC came out at 0.5 µg/mL (≈ 1.38 µM) in [7]; 0.25 µg/mL (≈ 0.692 µM) in data set [8]; 4 µg/mL (≈ 11.1 µM) in data set [10]; 0.25 µg/mL (≈ 0.692 µM) in data set [11]; 0.25 µg/mL (≈ 0.692 µM) in [12]. In [9], this compound had an AUC of 4600 ng·h/mL.
`CC1(N)CN(c2nc3c(cc2F)c(=O)c(C(=O)O)cn3-c2ccc(F)cc2)C1`: the MIC in data set [1] was 1 µg/mL (≈ 2.59 µM); in [2], 0.06 µg/mL (≈ 0.155 µM); in data set [3], 0.25 µg/mL (≈ 0.647 µM); in data set [4] it was 0.06 µg/mL (≈ 0.155 µM); in data set [5] it was 4 µg/mL (≈ 10.4 µM); in data set [6], 0.06 µg/mL (≈ 0.155 µM). Besides, the MIC in data set [7] was found to be 0.12 µg/mL (≈ 0.311 µM); in data set [8] it was 0.25 µg/mL (≈ 0.647 µM); in data set [10] it was 2 µg/mL (≈ 5.18 µM); in data set [11], 0.25 µg/mL (≈ 0.647 µM); in data set [12], 0.06 µg/mL (≈ 0.155 µM). Also, the ED50 is 7.5 mg/kg in data set [13], 1.3 mg/kg in data set [14] and 82.7 mg/kg in data set [15]. This compound also returned an AUC in data set [9] of 33000 ng·h/mL.
